IC50 data for 25 molecules are collected here from ChEMBL document CHEMBL1145793, “Discovery and structure-activity relationships of novel piperidine inhibitors of farnesyltransferase” (J Med Chem, 2003).

Where only a bound is given, the exact number is not on record here.

The assay has as its target Protein farnesyltransferase (Bos taurus, UniProt P29702+P49355). Put plainly: Inhibition of bovine brain farnesyltransferase (FTase) farnesylation of viral K-Ras. The essentials: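 Partially purified bovine brain farnesyltransferase, used as a crude dialysate. Substrates were viral K-Ras protein and [3H]farnesyl pyrophosphate. It was calculated by comparing untreated enzyme activity with activity at known inhibitor concentrations.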
Take `N[C@H]1C(c2cccc(Br)c2)CC(=O)N(Cc2cccnc2)[C@@H]1c1ccc(O)cc1` (stereo not given in full): the 50% inhibitory concentration (IC50) – broadly, the concentration that inhibits the measured activity by half – is > 3700 nM.

On to `O=C1CC(c2ccccc2Br)[C@H]([N+](=O)[O-])[C@@H](c2ccc(O)c(O)c2)N1Cc1cccnc1` (single isomer, unassigned; (+)), for which the IC50 was found to be 30 nM.

For `Nc1cc([C@@H]2[C@@H]([N+](=O)[O-])C(c3ccccc3Br)CC(=O)N2Cc2cccnc2)ccc1O` (stereo not given in full), the IC50 was 97 nM.

Take `O=C1CC(c2ccc(Br)cc2)[C@H]([N+](=O)[O-])[C@@H](c2ccc(O)cc2)N1Cc1cccnc1` (stereo not given in full): the IC50 is > 3700 nM.

Consider `O=[N+]([O-])[C@H]1C(c2ccccc2Br)CCN(Cc2cccnc2)[C@@H]1c1ccc(O)cc1` (single isomer, unassigned; (+)), for which 5.8 nM corresponded to half-maximal inhibition (IC50).

`O=[N+]([O-])[C@H]1C(c2ccccc2Br)CCN(Cc2cccnc2)[C@@H]1c1ccc(O)cc1` (single isomer, unassigned; (-)): the IC50 was > 310 nM.

`O=C1CC(c2ccccc2Br)[C@H]([N+](=O)[O-])[C@@H](c2ccc(O)c(O)c2)N1Cc1cccnc1` (single isomer, unassigned; (-)) had an IC50 of 1200 nM.

The molecule `O=C1CC(c2cccc(Br)c2)[C@H]([N+](=O)[O-])[C@@H](c2ccc(O)cc2)N1Cc1cccnc1` (stereo in doubt) yielded an IC50 of 420 nM.

Molecule `O=C1CC(c2ccccc2Br)[C@H]([N+](=O)[O-])[C@@H](c2ccc(O)c(O)c2)N1Cc1cccnc1` (mixture of isomers) showed an IC50 of 46 nM.

Consider `O=[N+]([O-])[C@H]1C(c2ccccc2Br)CCN(Cc2cccnc2)[C@@H]1c1ccc(O)c(O)c1` (stereo in doubt; 8-(-)), for which the IC50 is > 310 nM.

Regarding `Cc1cccc(C2CC(=O)N(Cc3cccnc3)[C@H](c3ccc(O)cc3)[C@H]2[N+](=O)[O-])c1` (stereo not given in full), the IC50 came to 410 nM.

Regarding `O=C1CC(c2cccc(Br)c2)[C@H]([N+](=O)[O-])[C@@H](c2ccc(O)cc2)N1Cc1cccnc1` (stereo in doubt; 1), the IC50 amounted to 350 nM.

`O=[N+]([O-])[C@H]1C(c2ccccc2Br)CCN(Cc2cccnc2)[C@@H]1c1ccc(O)c(O)c1` (single isomer, unassigned; (+)): it took 1.9 nM to reach half-maximal inhibition (IC50). Compared with the last molecule, the IC50 is about 180-fold lower.

As to `O=C1CC(c2cccc(Br)c2)[C@H]([N+](=O)[O-])[C@@H](c2ccc(O)cc2)N1Cc1ccc[n+]([O-])c1` (stereo not given in full), the IC50 is > 3700 nM.

Molecule `O=C1CC(c2cccc(Cl)c2)[C@H]([N+](=O)[O-])[C@@H](c2ccc(O)cc2)N1Cc1cccnc1` (stereo not given in full) showed an IC50 of 320 nM.

For the molecule `O=C1CC(c2cccc(Br)c2)[C@H](NO)[C@@H](c2ccc(O)cc2)N1Cc1cccnc1` (stereo not given in full), the IC50 is > 3700 nM.

In the case of `O=C1CC(c2ccccc2Br)[C@H]([N+](=O)[O-])[C@@H](c2ccc(O)cc2)N1Cc1cccnc1` (single isomer, unassigned; (+)), half-maximal inhibition (IC50) required 75 nM.

With `COc1ccc([C@@H]2[C@@H]([N+](=O)[O-])C(c3ccccc3Br)CC(=O)N2Cc2cccnc2)cc1` (stereo not given in full), the IC50 is > 1200 nM.

As for `O=[N+]([O-])[C@H]1C(c2ccccc2Br)CCN(Cc2cccnc2)[C@@H]1c1ccc(O)cc1` (mixture of isomers), half-maximal inhibition (IC50) required 8.2 nM.

In the case of `O=C1CC(c2ccccc2Br)[C@H]([N+](=O)[O-])[C@@H](c2ccc(O)cc2)N1Cc1cccnc1` (mixture of isomers), half-maximal inhibition (IC50) was put at 140 nM.

Take `O=C1CC(c2ccccc2Br)[C@H]([N+](=O)[O-])[C@@H](c2ccc(O)c(CO)c2)N1Cc1cccnc1` (stereo not given in full): the half-maximal inhibitory concentration (IC50) is > 1200 nM.

`O=C1CC(c2ccccc2Br)[C@H]([N+](=O)[O-])[C@@H](c2ccc(O)cc2)N1Cc1cccnc1` (single isomer, unassigned; (-)) displayed an IC50 of 950 nM.

For the molecule `O=[N+]([O-])[C@H]1C(c2ccccc2Br)C=CN(Cc2cccnc2)[C@@H]1c1ccc(O)c(O)c1` (stereo not given in full), the IC50 turned out to be 13 nM.

With `O=C1CC(c2cccc(Br)c2)[C@H]([N+](=O)[O-])[C@@H](c2ccc(O)cc2)N1Cc1ccncc1` (stereo not given in full), the IC50 was > 3700 nM.

Molecule `O=[N+]([O-])[C@H]1C(c2ccccc2Br)CCN(Cc2cccnc2)[C@@H]1c1ccc(O)c(O)c1` (mixture of isomers) returned an IC50 of 3.7 nM.
